Calls of active or inactive are those of the source.
Tests used:
[1] = target: Delta-type opioid receptor (Rattus norvegicus) (UniProt P33533); experiment: Agonist activity at rat delta opioid receptor expressed in rat C6 cell membranes assessed as stimulation of [35S]GTPgammaS binding incubated for 1 hr relative to DPDPE; assay type: functional
[2] = target: Mu-type opioid receptor (Rattus norvegicus) (UniProt P33535); experiment: Agonist activity at rat mu opioid receptor expressed in rat C6 glioma cell membranes assessed as stimulation of [35S]GTPgammaS binding measured after 1 hr relative to DAMGO; assay type: functional
[3] = target: T1, Kappa-type opioid receptor (Homo sapiens, UniProt P41145); experiment: Agonist activity at human kappa opioid receptor expressed in CHO cell membranes assessed as stimulation of [35S]GTPgammaS binding measured after 1 hr; assay type: functional
[4] = target: T1, Kappa-type opioid receptor; experiment: Agonist activity at human kappa opioid receptor expressed in CHO cell membranes assessed as stimulation of [35S]GTPgammaS binding to G protein incubated for 1 hr relative to U69,593; assay type: functional
[5] = target: T2, Delta-type opioid receptor (Rattus norvegicus, UniProt P33533); experiment: Agonist activity at rat delta opioid receptor expressed in rat C6 cell membranes assessed as stimulation of [35S]GTPgammaS binding measured after 1 hr; assay type: functional
Mus musculus [6] = experiment: Antinociceptive activity in C57BL/6 mouse assessed as increase in latency to tail withdrawal up to 10 mg/kg, ip administered at 30 mins interval measured during compound dosing by warm water tail withdrawal assay relative to control; assay type: functional
Outline: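 Male C57BL/6 mice, 20–30 g, 8–16 weeks. Saline ip, baseline latency 30 min later; then cumulative ip doses 1, 3.2, 10 mg/kg in 5% DMSO/saline at 30 min intervals, latency read 30 min after each. Tail tip (2–3 cm) in 50°C water, 20 s cutoff; expressed as % MPE (MPE = 20 s).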

[7] = target: Mu-type opioid receptor (Rattus norvegicus) (UniProt P33535); experiment: (§1) Agonist activity at rat mu opioid receptor expressed in rat C6 cell membranes assessed as stimulation of [35S]GTPgammaS binding measured after 1 hr; assay type: functional
Outline: (§2)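 Membranes (10–20 μg protein/tube) from stably transfected cells incubated 1 h at 25°C in 50 mM Tris-HCl, 100 mM NaCl, 5 mM MgCl2, pH 7.4, with 0.1 nM [35S]-GTPγS, 30 μM GDP and varying test concentrations; filtration, scintillation counting.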

Rattus norvegicus = organism: Rattus norvegicus; experiment: Selectivity ratio of Ki for rat delta opioid receptor expressed in rat C6 cell membranes to Ki for rat mu opioid receptor expressed in rat C6 cell membranes; assay type: cell-based
Outline: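 Competition binding against 0.2 nM [3H]-diprenorphine, using C6 membranes expressing rat MOR or rat DOR (20 μg protein/tube). Run in 50 mM Tris-HCl pH 7.4, 1 h at room temperature with shaking, then filtration and scintillation counting. Nonspecific binding with 10 μM naloxone.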

[8] = target: T1, Kappa-type opioid receptor; experiment: Displacement of [3H]diprenorphine from human kappa opioid receptor expressed in CHO cell membranes measured after 1 hr by liquid scintillation counting method
Outline: (§3)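 Competition with 0.2 nM [3H]-diprenorphine on membranes (20 μg protein/tube) from stably transfected cells in 50 mM Tris-HCl pH 7.4, 1 h at room temperature with shaking; GF/C filtration, three washes, scintillation counting. Nonspecific binding defined with 10 μM naloxone.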

[9] = target: T2, Delta-type opioid receptor; experiment: Displacement of [3H]diprenorphine from rat delta opioid receptor expressed in rat C6 cell membranes measured after 1 hr by liquid scintillation counting method
Mu-type opioid receptor [10] = target: T3, Mu-type opioid receptor (Rattus norvegicus, UniProt P33535); experiment: Displacement of [3H]diprenorphine from rat mu opioid receptor expressed in rat C6 cell membranes measured after 1 hr by liquid scintillation counting method; outline: as §3
[11] = Lipophilicity, log P of the compound; assay type: physicochemical; settings: octanol/water
Mu-type opioid receptor [12] = target: T3, Mu-type opioid receptor; experiment: as §1; assay type: functional; outline: as §2
Mus musculus [13] = experiment: Antinociceptive activity in C57BL/6 mouse assessed as increase in latency to tail withdrawal by measuring time of action at 10 mg/kg, ip administered as bolus dose by warm water tail withdrawal assay; assay type: functional
Outline: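 Male C57BL/6 mice; saline ip, baseline 30 min later, then single 10 mg/kg ip bolus in 5% DMSO/saline. Tail withdrawal in 50°C water (20 s cutoff) at 5, 15, 30 min and every 30 min until return to baseline; duration = time from dosing to baseline return, done only for fully active compounds.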

[14] = target: Delta-type opioid receptor (Rattus norvegicus) (UniProt P33533); experiment: Agonist activity at rat delta opioid receptor expressed in C6 cell membranes assessed as stimulation of [35S]GTPgammaS binding at 1 uM incubated for 1 hr relative to SNC80; assay type: functional
Outline: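 Rat DOR in C6 glioma membranes, [35S]-GTPγS binding (0.1 nM, 30 μM GDP, 1 h, 25°C). SNC80 concentration–response run alone and with 1 μM test compound present; stimulation expressed relative to SNC80. Ke = compound concentration/(EC50 shift − 1). Mean of ≥3 assays in duplicate.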

[15] = target: Delta-type opioid receptor (Rattus norvegicus) (UniProt P33533); experiment: Antagonist activity at rat delta opioid receptor expressed in rat C6 cell membranes assessed as inhibition of SNC80-induced [35S] GTPgammaS binding measured after 1 hr; assay type: functional
Outline: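 Membranes from rat C6 glioma cells stably expressing rat DOR; [35S]-GTPγS (0.1 nM) binding stimulated by SNC80 concentration–response, alone or with test compound at 1 μM, 1 h at 25°C in 50 mM Tris-HCl, 100 mM NaCl, 5 mM MgCl2, pH 7.4, with 30 μM GDP; filtration and scintillation counting.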

T1 sequence (P41145 whole entry): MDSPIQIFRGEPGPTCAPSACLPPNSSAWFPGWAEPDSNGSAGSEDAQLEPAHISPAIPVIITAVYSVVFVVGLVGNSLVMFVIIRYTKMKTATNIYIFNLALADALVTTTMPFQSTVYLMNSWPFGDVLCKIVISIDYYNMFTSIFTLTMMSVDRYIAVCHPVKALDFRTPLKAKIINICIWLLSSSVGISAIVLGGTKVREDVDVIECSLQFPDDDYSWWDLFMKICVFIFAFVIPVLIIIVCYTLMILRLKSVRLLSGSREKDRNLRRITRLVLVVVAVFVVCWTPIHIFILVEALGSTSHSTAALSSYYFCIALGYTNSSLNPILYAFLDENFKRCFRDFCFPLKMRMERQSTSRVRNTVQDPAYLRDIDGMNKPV
T2 sequence (P33533 whole entry): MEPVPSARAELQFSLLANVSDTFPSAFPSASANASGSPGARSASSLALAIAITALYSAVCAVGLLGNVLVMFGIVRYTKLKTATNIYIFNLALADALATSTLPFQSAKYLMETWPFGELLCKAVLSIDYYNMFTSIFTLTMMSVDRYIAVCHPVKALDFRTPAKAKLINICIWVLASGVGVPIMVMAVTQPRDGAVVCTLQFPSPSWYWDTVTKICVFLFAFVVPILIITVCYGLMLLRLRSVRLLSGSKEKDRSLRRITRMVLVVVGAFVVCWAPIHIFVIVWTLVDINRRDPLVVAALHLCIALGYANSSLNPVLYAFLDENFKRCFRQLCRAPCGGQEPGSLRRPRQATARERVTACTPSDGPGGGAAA
Chain of Delta-type opioid receptor (Rattus norvegicus) (P33533 whole entry): as above
T3 sequence (P33535 whole entry): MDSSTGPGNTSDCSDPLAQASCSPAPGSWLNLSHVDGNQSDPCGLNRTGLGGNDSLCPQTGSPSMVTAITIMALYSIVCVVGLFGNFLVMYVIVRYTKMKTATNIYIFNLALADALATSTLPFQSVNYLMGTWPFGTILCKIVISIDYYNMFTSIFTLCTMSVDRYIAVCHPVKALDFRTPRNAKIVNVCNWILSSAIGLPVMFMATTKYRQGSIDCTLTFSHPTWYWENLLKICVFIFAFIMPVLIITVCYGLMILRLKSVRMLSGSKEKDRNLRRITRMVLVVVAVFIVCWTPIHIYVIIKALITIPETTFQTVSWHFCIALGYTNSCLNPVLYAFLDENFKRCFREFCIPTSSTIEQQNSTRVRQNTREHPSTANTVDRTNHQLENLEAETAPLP
Chain of Mu-type opioid receptor (Rattus norvegicus) (P33535 whole entry): as above

For `Cc1cc(O)cc(C)c1C[C@H](N)C(=O)N[C@@H]1CCN(C(=O)c2ccccc2)c2ccc(Cc3ccc4c(c3)OCCO4)cc21.O=C(O)C(F)(F)F`, the Efficacy [1] was “inactive”, the Efficacy [2] was “inactive” and the EC50 ([3]; read-out: EC50) was greater than 500 nM. For the same molecule, the Efficacy [4] was 60%, the EC50 ([5]; c6) was “Not Active” and the MPE (Mus musculus [6]) was “inactive”. For the same molecule, the Activity [7] was “inactive”, the Ratio Ki (Rattus norvegicus) was 0.2 and the Ki [8] was 240 nM. It also gave a Ki [9] of 0.22 nM, a Ki (Mu-type opioid receptor [10]) of 1.5 nM and a logP [11] of 4.4.
With `CC(=O)N1CC[C@@H](NC(=O)[C@@H](N)Cc2c(C)cc(O)cc2C)c2cc(CN3CCc4ccccc4C3)ccc21.O=C(O)C(F)(F)F` the Efficacy [1] was “inactive”, the Efficacy [2] was 96% and the EC50 ([3]; read-out: EC50) was 190 nM. For the same molecule, the Efficacy [4] was 41%, the EC50 ([5]; c6) was “Not Active” and the MPE (Mus musculus [6]) was 100%. For the same molecule, the EC50 (Mu-type opioid receptor [12]) was 6 nM, the Ratio Ki (Rattus norvegicus) was 5 and the Ki [8] was 0.78 nM. The Ki [9] was 0.89 nM, the Ki (Mu-type opioid receptor [10]) was 0.19 nM and the Time (Mus musculus [13]) was 240 min. It also gave a logP [11] of 3.2.
In the case of `Cc1cc(O)cc(C)c1C[C@H](N)C(=O)N[C@@H]1CCNc2ccc(Cc3ccccc3)cc21.O=C(O)C(F)(F)F`, the MPE (Mus musculus [6]) is reported as 100%, the Time (Mus musculus [13]) is reported as 120 min and the logP [11] is reported as 3.8.
Work on `Cc1cc(O)cc(C)c1C[C@H](N)C(=O)N[C@@H]1CCN(S(C)(=O)=O)c2ccc(Cc3ccccc3)cc21.O=C(O)C(F)(F)F` yielded an Efficacy [1] of 22%, an Efficacy [2] of 98% and an EC50 ([3]; read-out: EC50) of 121 nM. It also gave an Efficacy [4] of 60%, an EC50 ([5]; read-out: EC50) of 12 nM and an MPE (Mus musculus [6]) of 100%. It also gave an EC50 (Mu-type opioid receptor [12]) of 0.23 nM, a Ratio Ki (Rattus norvegicus) of 7 and a Ki [8] of 8 nM. The Ki [9] was 0.41 nM, the Ki (Mu-type opioid receptor [10]) was 0.06 nM and the Time (Mus musculus [13]) was 60 min. It also gave a logP [11] of 3.3.
With `Cc1cc(O)cc(C)c1C[C@H](N)C(=O)N[C@@H]1CCN(C(=O)c2ccccc2)c2ccc(Cc3ccc4ccccc4c3)cc21.O=C(O)C(F)(F)F` the Efficacy [2] was 57%, the EC50 ([3]; cho) was “Not Active” and the Efficacy [4] was “inactive”. For the same molecule, the EC50 ([5]; c6) was “Not Active”, the MPE (Mus musculus [6]) was 100% and the EC50 (Mu-type opioid receptor [12]) was 7.9 nM. It also gave a Ki [8] of 160 nM, a Ki [9] of 0.46 nM and a Ki (Mu-type opioid receptor [10]) of 0.26 nM. It also gave a Time (Mus musculus [13]) of 150 min.
With `Cc1cc(O)cc(C)c1C[C@H](N)C(=O)N[C@@H]1CCN(S(C)(=O)=O)c2ccc(CN3CCc4ccccc4C3)cc21.O=C(O)C(F)(F)F` the Efficacy [1] was “inactive”, the Efficacy [2] was 114% and the EC50 ([3]; read-out: EC50) was 45 nM. The Efficacy [4] was 51%, the EC50 ([5]; c6) was “Not Active” and the MPE (Mus musculus [6]) was 100%. For the same molecule, the EC50 (Mu-type opioid receptor [12]) was 0.12 nM, the Ratio Ki (Rattus norvegicus) was 9 and the Ki [8] was 1.1 nM. The Ki [9] was 0.98 nM, the Ki (Mu-type opioid receptor [10]) was 0.11 nM and the Time (Mus musculus [13]) was 90 min. The logP [11] was 3.1, the Activity [14] was 100% and the Ke [15] was 0.85 nM.
In the case of `CC(=O)N1CC[C@@H](NC(=O)[C@@H](N)Cc2c(C)cc(O)cc2C)c2cc(Cc3cnc4ccccc4c3)ccc21.O=C(O)C(F)(F)F`, the Efficacy [1] is reported as 35%, the Efficacy [2] is reported as 76% and the EC50 ([3]; cho) is reported as “Not Active”. The Efficacy [4] was “inactive”, the EC50 ([5]; read-out: EC50) was 5.8 nM and the MPE (Mus musculus [6]) was 60%. For the same molecule, the EC50 (Mu-type opioid receptor [12]) was 1.1 nM, the Ratio Ki (Rattus norvegicus) was 1 and the Ki [8] was 53 nM. The Ki [9] was 0.2 nM, the Ki (Mu-type opioid receptor [10]) was 0.15 nM and the logP [11] was 3.2.
For `Cc1cc(O)cc(C)c1C[C@H](N)C(=O)N[C@@H]1CCN(S(C)(=O)=O)c2ccc(Cc3ccc4ccccc4c3)cc21.O=C(O)C(F)(F)F`, the Efficacy [1] was “inactive”, the Efficacy [2] was 102% and the EC50 ([3]; cho) was “Not Active”. The Efficacy [4] was “inactive”, the EC50 ([5]; c6) was “Not Active” and the MPE (Mus musculus [6]) was “inactive”. The EC50 (Mu-type opioid receptor [12]) was 0.23 nM, the Ratio Ki (Rattus norvegicus) was 24 and the Ki [8] was 27 nM. The Ki [9] was 0.95 nM, the Ki (Mu-type opioid receptor [10]) was 0.04 nM and the logP [11] was 4.4.
In the case of `Cc1cc(O)cc(C)c1C[C@H](N)C(=O)N[C@@H]1CCN(C(=O)C2CC2)c2ccc(Cc3ccc4c(c3)OCCO4)cc21.O=C(O)C(F)(F)F`, the Efficacy [1] is reported as “inactive”, the Efficacy [2] is reported as 36% and the EC50 ([3]; cho) is reported as “Not Active”. For the same molecule, the Efficacy [4] was “inactive”, the EC50 ([5]; c6) was “Not Active” and the MPE (Mus musculus [6]) was “inactive”. The EC50 (Mu-type opioid receptor [12]) was 6 nM, the Ratio Ki (Rattus norvegicus) was 0.7 and the Ki [8] was 412 nM. It also gave a Ki [9] of 0.19 nM, a Ki (Mu-type opioid receptor [10]) of 0.28 nM and a logP [11] of 3.7.
